pKd, pKi: −log10 of the molar value.

Assay [1] deals with Fibroblast growth factor 2 (Homo sapiens, UniProt P09038). Description: Binding affinity to FGF2 by surface plasmon-based solution affinity assay. Put shortly: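 Surface plasmon resonance solution affinity assay on heparin-coated CM4 chips. FGF-2 binding run in HBS-EP containing 300 mM NaCl. Kd is the mean of at least duplicate measurements ± SD.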
For assay [2], the target named is Fibroblast growth factor 1 (Homo sapiens, UniProt P05230). Description: Binding affinity to FGF1 by surface plasmon-based solution affinity assay. Put shortly:
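Surface plasmon resonance solution affinity assay on heparin-coated CM4 chips. Buffer: HBS-EP (10 mM HEPES pH 7.4, 150 mM NaCl, 3.0 mM EDTA, 0.005% polysorbate 20). Kd is the mean of at least duplicate measurements ± SD.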
In general terms: Surface plasmon resonance follows binding to a sensor surface in real time, without labels.

For assay [3], the target named is T1, Vascular endothelial growth factor A (Homo sapiens, UniProt P15692).
T1 sequence (P15692 whole entry): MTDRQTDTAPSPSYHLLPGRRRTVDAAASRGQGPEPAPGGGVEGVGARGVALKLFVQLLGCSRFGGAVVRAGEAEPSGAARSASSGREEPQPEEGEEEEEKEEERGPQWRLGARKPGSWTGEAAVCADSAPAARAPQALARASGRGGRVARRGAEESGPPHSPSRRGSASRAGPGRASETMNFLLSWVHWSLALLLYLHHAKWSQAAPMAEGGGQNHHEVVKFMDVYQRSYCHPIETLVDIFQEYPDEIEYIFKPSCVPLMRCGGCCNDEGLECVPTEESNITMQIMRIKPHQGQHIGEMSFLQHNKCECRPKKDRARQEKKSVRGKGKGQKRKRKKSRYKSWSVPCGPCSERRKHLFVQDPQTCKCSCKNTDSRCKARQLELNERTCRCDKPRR
Description: Binding affinity to VEGF by surface plasmon-based solution affinity assay.

The target in another assay is T2, Heparanase (Homo sapiens, UniProt Q9Y251).
T2 sequence (Q9Y251 whole entry): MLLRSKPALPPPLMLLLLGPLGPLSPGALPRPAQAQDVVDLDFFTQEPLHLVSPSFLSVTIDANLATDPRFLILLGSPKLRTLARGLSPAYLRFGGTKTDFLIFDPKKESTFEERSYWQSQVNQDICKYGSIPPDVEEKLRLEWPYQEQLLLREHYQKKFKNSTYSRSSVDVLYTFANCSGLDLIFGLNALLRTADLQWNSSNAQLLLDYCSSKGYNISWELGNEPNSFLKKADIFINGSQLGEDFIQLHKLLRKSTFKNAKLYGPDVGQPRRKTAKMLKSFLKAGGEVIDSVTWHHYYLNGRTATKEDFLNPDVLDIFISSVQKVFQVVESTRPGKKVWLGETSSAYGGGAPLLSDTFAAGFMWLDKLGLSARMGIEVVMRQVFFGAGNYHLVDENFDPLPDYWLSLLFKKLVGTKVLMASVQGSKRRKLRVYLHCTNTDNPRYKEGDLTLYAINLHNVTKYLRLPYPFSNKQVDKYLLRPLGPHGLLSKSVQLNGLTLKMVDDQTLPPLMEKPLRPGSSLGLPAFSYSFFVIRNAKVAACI
Description: Inhibition of human recombinant heparanase. In outline: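 Recombinant human heparanase assayed by ultrafiltration with 3H-labelled heparan sulfate as substrate (Km = 1.64 μM). Ki values with standard error were derived from inhibition response curves.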

Sequence of Fibroblast growth factor 2 (P09038 143-288 limits assumed): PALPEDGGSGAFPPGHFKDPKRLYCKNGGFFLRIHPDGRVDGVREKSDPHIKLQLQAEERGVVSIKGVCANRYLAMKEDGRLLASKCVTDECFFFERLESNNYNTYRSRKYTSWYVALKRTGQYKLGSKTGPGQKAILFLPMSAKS
Sequence of Fibroblast growth factor 1 (P05230 whole entry): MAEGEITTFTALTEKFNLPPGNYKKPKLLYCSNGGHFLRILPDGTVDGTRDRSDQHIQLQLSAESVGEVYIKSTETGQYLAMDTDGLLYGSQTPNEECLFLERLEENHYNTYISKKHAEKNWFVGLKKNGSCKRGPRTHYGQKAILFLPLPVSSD

As usually defined, the pKd is the negative decadic logarithm of the Kd, by convention in mol/L. Low values mean a high Kd, high ones a low Kd. As a reminder, the pKi is the negative decadic logarithm of the Ki, by convention in mol/L. Turning to `O=P(O)(O)OC[C@H]1O[C@H](O[C@@H]2[C@H](OS(=O)(=O)O)[C@@H](O[C@@H]3[C@H](OS(=O)(=O)O)[C@@H](O[C@@H]4[C@H](OS(=O)(=O)O)[C@@H](O[C@@H]5[C@@H](OS(=O)(=O)O)O[C@H](COS(=O)(=O)O)[C@@H](OS(=O)(=O)O)[C@@H]5OS(=O)(=O)O)O[C@H](COS(=O)(=O)O)[C@H]4OS(=O)(=O)O)O[C@H](COS(=O)(=O)O)[C@H]3OS(=O)(=O)O)O[C@H](COS(=O)(=O)O)[C@H]2OS(=O)(=O)O)[C@@H](OS(=O)(=O)O)[C@@H](OS(=O)(=O)O)[C@@H]1OS(=O)(=O)O` [PI-88], the pKd in assay [1] was 7.21; in assay [2] it was 9.62; in assay [3], 8.66. The pKi on Heparanase is 6.62.

The values are drawn from BindingDB's records for doi:10.1021/jm901449m (Progen Pharmaceuticals, 2010).
